# Test results: ChEMBL document CHEMBL1153995, “Synthesis and biological evaluation of new enantiomerically pure azole derivatives as inhibitors of Mycobacterium tuberculosis” (2009)
# System: Mycobacterium tuberculosis
# Experiment: Antimycobacterial activity against Mycobacterium tuberculosis H37Rv ATCC 27294 after 21 to 28 days by two fold agar dilution method
# Assay type: functional
# Method in brief: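 Stock kept on Löwenstein-Jensen slants. Twofold agar dilution in Middlebrook 7H11 agar with 10% OADC, compounds at 0.0312–64 µg/mL. Inoculum grown in Middlebrook 7H9 with 10% ADC, suspension at 1.5 × 10⁵ cfu/mL, final 1.5 × 10³ per well. Incubated 21–28 days. MIC read as lowest concentration completely inhibiting visible growth.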
row,Compound,MIC [µg/mL]
1,Clc1ccc(Cn2cc([C@@H](c3ccc(Cl)cc3)n3ccnc3)nn2)cc1,32
2,Fc1ccc([C@H](c2cn(Cc3ccccc3)nn2)n2ccnc2)cc1,64
3,Fc1ccc([C@@H](c2cn(Cc3ccccc3)nn2)n2ccnc2)cc1,64
4,Brc1ccc([C@H](c2cn(-c3ccccc3)nn2)n2ccnc2)cc1,32
5,Brc1ccc([C@@H](c2cn(Cc3ccccc3)nn2)n2ccnc2)cc1,32
6,Brc1ccc([C@@H](c2cn(-c3ccccc3)nn2)n2ccnc2)cc1,32
7,Brc1ccc([C@H](c2cn(Cc3ccccc3)nn2)n2ccnc2)cc1,16
8,Clc1ccc(Cn2cc([C@H](c3ccc(Cl)cc3)n3ccnc3)nn2)cc1,32
9,Fc1ccc([C@@H](c2cn(-c3ccccc3)nn2)n2ccnc2)cc1,32
10,Fc1ccc([C@H](c2cn(-c3ccccc3)nn2)n2ccnc2)cc1,32
11,Clc1ccccc1C(c1ccccc1)(c1ccccc1)n1ccnc1 [CLOTRIMAZOLE],20.4
12,Clc1ccc(COC(Cn2ccnc2)c2ccc(Cl)cc2Cl)cc1 (stereo not drawn) [ECONAZOLE],12.5
13,NNC(=O)c1ccncc1 [ISONIAZID],0.2
